Laboratory results as given in ChEMBL document CHEMBL4190344, “Synthesis of substituted phenanthrene-9-benzimidazole conjugates: Cytotoxicity evaluation and apoptosis inducing studies” (Eur J Med Chem, 2017).
Activity calls are given as the source filed them. No cut-off for these calls is given here.

Legend:
MDA-MB-453 = assay: Cytotoxicity in human MDA-MB-453 cells incubated for 48 hrs by MTT assay; type: functional, cell-based; settings: MDA-MB-453, 48 h
In short: (§1)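 Cells (1 × 10^4/well) were seeded in medium with 10% FBS and left 24 h at 37 °C. Compound diluted in medium was then added, alongside a vehicle control, for 48 h. MTT (5 mg/mL stock) was added for 4 h, formazan dissolved in DMSO and absorbance read at 570 nm. IC50 taken as the concentration giving 50% inhibition.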

BT-549 = assay: Cytotoxicity in human BT549 cells incubated for 48 hrs by MTT assay; type: functional, cell-based; settings: BT-549, 48 h; in short: as §1
DU-145 = assay: Cytotoxicity in human DU145 cells incubated for 48 hrs by MTT assay; type: functional, cell-based; settings: DU-145, 48 h; in short: as §1
HCT-15 = assay: Cytotoxicity in human HCT15 cells incubated for 48 hrs by MTT assay; type: functional, cell-based; settings: HCT-15, 48 h; in short: as §1
HCT-116 = assay: Cytotoxicity in human HCT116 cells incubated for 48 hrs by MTT assay; type: functional, cell-based; settings: HCT-116, 48 h
In short: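 Cells (1 × 10^4/well) were seeded in medium with 10% FBS and left 24 h at 37 °C. Compound diluted in medium was then added, alongside a vehicle control, for 48 h. MTT (5 mg/mL stock) was added for 4 h, formazan dissolved in DMSO and absorbance read at 570 nm.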

PC-3 = assay: Cytotoxicity in human PC3 cells incubated for 48 hrs by MTT assay; type: functional, cell-based; settings: PC-3, 48 h; in short: as §1
Calf thymus DNA = assay: Binding affinity to calf thymus DNA assessed as increase in relative viscosity of DNA-compound complex at 5 uM by viscometry; type: nucleic-acid assay; settings: Bos taurus
In short: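 Viscosity titration of test compound (5 µM) into CT-DNA (50 µM) in 100 mM Tris-HCl pH 7.0. Rolling-ball viscometer, ball fall time read at angles of 20° to 70°, Peltier-held temperature, viscosity calculated at 25 °C.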

COC(=O)c1ccc2nc(-c3cc4cc(OC)c(OC)cc4c4cc(OC)c(OC)cc34)[nH]c2c1
IC50 (MDA-MB-453): > 20 µM
IC50 (BT-549): > 20 µM
IC50 (DU-145): 17.2 µM
IC50 (HCT-15): > 20 µM
IC50 (HCT-116): > 20 µM
IC50 (PC-3): 16.7 µM

COc1ccc2cc(-c3nc4ccccc4[nH]3)c3cc(OC)c(OC)cc3c2c1
IC50 (MDA-MB-453): > 20 µM
IC50 (BT-549): 11.4 µM
IC50 (DU-145): 17.2 µM
IC50 (HCT-15): > 20 µM
IC50 (HCT-116): > 20 µM
IC50 (PC-3): > 20 µM

CN1CCN(c2ccc3[nH]c(-c4ccc5[nH]c(-c6ccc(O)cc6)nc5c4)nc3c2)CC1
Activity (Calf thymus DNA): inactive

COc1ccc2cc(-c3nc4ccc(Cl)cc4[nH]3)c3cc(OC)c(OC)cc3c2c1
IC50 (MDA-MB-453): > 20 µM
Activity (Calf thymus DNA): Active
IC50 (BT-549): 14.2 µM
IC50 (DU-145): > 20 µM
IC50 (HCT-15): > 20 µM
IC50 (HCT-116): 11.3 µM
IC50 (PC-3): 7.24 µM

COc1cc2cc(-c3nc4cc(Cl)ccc4n3Cc3cc(C)cc(C)c3)c3cc(OC)c(OC)cc3c2cc1OC
IC50 (MDA-MB-453): 16.5 µM
IC50 (BT-549): > 20 µM
IC50 (DU-145): > 20 µM
IC50 (HCT-15): 15.6 µM
IC50 (HCT-116): > 20 µM
IC50 (PC-3): 12.8 µM

COc1cc2cc(-c3nc4ccc(Cl)cc4[nH]3)c3cc(OC)c(OC)cc3c2cc1OC
IC50 (MDA-MB-453): 9.42 µM
IC50 (BT-549): > 20 µM
IC50 (DU-145): > 20 µM
IC50 (HCT-15): > 20 µM
IC50 (HCT-116): > 20 µM
IC50 (PC-3): 18.9 µM

COc1ccc2nc(-c3cc4cc(OC)c(OC)cc4c4cc(OC)c(OC)cc34)[nH]c2c1
IC50 (MDA-MB-453): 9.98 µM
IC50 (BT-549): 11.5 µM
IC50 (DU-145): > 20 µM
IC50 (HCT-15): 10.2 µM
IC50 (HCT-116): 8.91 µM
IC50 (PC-3): 13.1 µM

CC[n+]1c(-c2ccccc2)c2cc(N)ccc2c2ccc(N)cc21
Activity (Calf thymus DNA): Active

COc1ccc2cc(-c3nc4cc(Cl)ccc4n3Cc3ccccc3)c3cc(OC)c(OC)cc3c2c1
IC50 (MDA-MB-453): 7.2 µM
IC50 (BT-549): > 20 µM
IC50 (DU-145): > 20 µM
IC50 (HCT-15): 14.1 µM
IC50 (HCT-116): > 20 µM
IC50 (PC-3): > 20 µM

COc1cc2cc(-c3nc4ccc(C)cc4[nH]3)c3cc(OC)c(OC)cc3c2cc1OC
IC50 (MDA-MB-453): > 20 µM
IC50 (BT-549): > 20 µM
IC50 (DU-145): 8.21 µM
IC50 (HCT-15): > 20 µM
IC50 (HCT-116): > 20 µM
IC50 (PC-3): > 20 µM

COc1cc2cc(-c3nc4ncc(Br)cc4[nH]3)c3cc(OC)c(OC)cc3c2cc1OC
IC50 (MDA-MB-453): > 20 µM
IC50 (BT-549): > 20 µM
IC50 (DU-145): 10 µM
IC50 (HCT-15): > 20 µM
IC50 (HCT-116): > 20 µM
IC50 (PC-3): > 20 µM

COC(=O)Nc1nc2cc(C(=O)c3cccs3)ccc2[nH]1 [NOCODAZOLE]
IC50 (MDA-MB-453): 0.91 µM
IC50 (DU-145): 1.14 µM
IC50 (HCT-116): 1.06 µM
IC50 (PC-3): 1.84 µM

COc1cc2cc(-c3nc4cc(C)cc(C)c4[nH]3)c3cc(OC)c(OC)cc3c2cc1OC
IC50 (MDA-MB-453): > 20 µM
IC50 (BT-549): 7.15 µM
IC50 (DU-145): > 20 µM
IC50 (HCT-15): > 20 µM
IC50 (HCT-116): > 20 µM
IC50 (PC-3): 18.3 µM

COc1cc2cc(-c3nc4ccc(C(=O)O)cc4[nH]3)c3cc(OC)c(OC)cc3c2cc1OC
IC50 (MDA-MB-453): 10.6 µM
IC50 (BT-549): > 20 µM
IC50 (DU-145): 12.7 µM
IC50 (HCT-15): 8.34 µM
IC50 (HCT-116): 9.92 µM
IC50 (PC-3): 10.2 µM

COc1cc2cc(-c3nc4cc(Cl)ccc4n3Cc3ccccc3)c3cc(OC)c(OC)cc3c2cc1OC
IC50 (MDA-MB-453): 17.3 µM
IC50 (BT-549): > 20 µM
IC50 (DU-145): > 20 µM
IC50 (HCT-15): 10.3 µM
IC50 (HCT-116): > 20 µM
IC50 (PC-3): 11.5 µM

COc1cc2cc(-c3nc4ccc(F)cc4[nH]3)c3cc(OC)c(OC)cc3c2cc1OC
IC50 (MDA-MB-453): > 20 µM
IC50 (BT-549): 10.8 µM
IC50 (DU-145): > 20 µM
IC50 (HCT-15): 9.42 µM
IC50 (HCT-116): > 20 µM
IC50 (PC-3): 14.6 µM

COc1ccc2cc(-c3nc4ncc(Br)cc4[nH]3)c3cc(OC)c(OC)cc3c2c1
IC50 (MDA-MB-453): > 20 µM
IC50 (BT-549): 7.91 µM
IC50 (DU-145): > 20 µM
IC50 (HCT-15): > 20 µM
IC50 (HCT-116): > 20 µM
IC50 (PC-3): 11.3 µM

COc1cc2cc(-c3nc4ccc(Br)cc4[nH]3)c3cc(OC)c(OC)cc3c2cc1OC
IC50 (MDA-MB-453): 15.1 µM
IC50 (BT-549): > 20 µM
IC50 (DU-145): > 20 µM
IC50 (HCT-15): > 20 µM
IC50 (HCT-116): > 20 µM
IC50 (PC-3): 15.7 µM

COc1cccc2c1C(=O)c1c(O)c3c(c(O)c1C2=O)C[C@@](O)(C(=O)CO)C[C@@H]3O[C@H]1C[C@H](N)[C@H](O)[C@H](C)O1 [DOXORUBICIN]
Activity (Calf thymus DNA): Active
IC50 (DU-145): 1.91 µM

O=c1[nH]cc(F)c(=O)[nH]1 [FLUOROURACIL]
IC50 (DU-145): 2.18 µM
IC50 (HCT-116): 8.62 µM

COc1cc2cc(-c3nc4ccccc4[nH]3)c3cc(OC)c(OC)cc3c2cc1OC
IC50 (MDA-MB-453): > 20 µM
IC50 (BT-549): > 20 µM
IC50 (DU-145): 18.9 µM
IC50 (HCT-15): > 20 µM
IC50 (HCT-116): > 20 µM
IC50 (PC-3): 12.8 µM
